Data reported in ChEMBL document CHEMBL1156706, “Structure-activity relationships of novel heteroaryl-acrylonitriles as cytotoxic and antibacterial agents” (Eur J Med Chem, 2008).
In brackets after ≈: the same amount, converted by molar mass.

What was measured:
[1] = Aqueous solubility in phosphate buffered saline at pH 7.4 after 24 hrs; assay type: physicochemical
Outline: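 Solid added in excess to Dulbecco's PBS, pH 7.4, and stirred in the dark 24 h at room temperature. Suspension filtered through a 0.22 filter. Filtrate absorbance read at each compound's λmax, and dissolved concentration calculated from the extinction coefficient at that wavelength.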

5637 = assay: Cytotoxicity against human 5637 cells after 96 hrs by microtiter assay; assay type: functional, cell-based; details: Homo sapiens, 5637, 96 h
Outline: (§1)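 DSMZ cell lines in RPMI 1640 with 10% FCS. DMF stocks diluted 1000-fold into medium. Continuous exposure 96 h at 37 °C, 5% CO2. Adherent cells stained with crystal violet. IC50 (50% growth inhibition vs untreated control) obtained by least-squares fitting of dose–response curves, averaging 2–5 independent determinations.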

RT-112 = assay: Cytotoxicity against human RT112 cells after 96 hrs by microtiter assay; assay type: functional, cell-based; details: RT-112, 96 h; outline: as §1
A-427 = assay: Cytotoxicity against human A427 cells after 96 hrs by microtiter assay; assay type: functional, cell-based; details: A-427, 96 h; outline: as §1
[2] = Cytotoxicity against human KYSE70 cells after 96 hrs by microtiter assay; assay type: functional, cell-based; details: KYSE-70, 96 h; outline: as §1
KYSE-510 = assay: Cytotoxicity against human KYSE510 cells after 96 hrs by microtiter assay; assay type: functional, cell-based; details: KYSE-510, 96 h; outline: as §1
[3] = Cytotoxicity against human LCLC-103H cells after 96 hrs by microtiter assay; assay type: functional, cell-based; outline: as §1
YAPC = assay: Cytotoxicity against human YAPC cells after 96 hrs by microtiter assay; assay type: functional, cell-based; outline: as §1
RT-4 = assay: Cytotoxicity against human RT4 cells after 96 hrs by microtiter assay; assay type: functional, cell-based; details: RT-4, 96 h; outline: as §1
[4] = Cytotoxicity against human KYSE520 cells after 96 hrs by microtiter assay; assay type: functional, cell-based; details: KYSE-520, 96 h; outline: as §1
MCF7 = assay: Cytotoxicity against human MCF7 cells after 96 hrs by microtiter assay; assay type: functional, cell-based; details: MCF7, 96 h; outline: as §1
SISO = assay: Cytotoxicity against human SISO cells after 96 hrs by microtiter assay; assay type: functional, cell-based; outline: as §1
DAN-G = assay: Cytotoxicity against human DAN-G cells after 96 hrs by microtiter assay; assay type: functional, cell-based; outline: as §1
Enterococcus hirae = assay: Antibacterial activity against Enterococcus hirae NCTC 10541 after 24 hrs; assay type: functional, organism-based; details: NCTC 10541, 24 h
Outline: (§2)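 Overnight culture diluted in Mueller–Hinton broth to 10^5 CFU/ml. Compounds dissolved in DMSO and diluted twofold in broth over 0.24–62.5 […]. Tubes inoculated and incubated 24 h at 37 °C. MIC taken as the lowest concentration with no visible growth. Clear tubes were subcultured onto Mueller–Hinton agar, and MBC was taken as the minimal concentration killing the organisms after 24 h.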

Staphylococcus aureus = assay: Antibacterial activity against Staphylococcus aureus NCTC 4163 after 24 hrs; assay type: functional, organism-based; details: NCTC 4163, 24 h; outline: as §2
[5] = test system: Staphylococcus epidermidis; assay: Antibacterial activity against Staphylococcus epidermis NCTC 14990 after 24 hrs; assay type: functional, organism-based; details: NCTC 14990, 24 h; outline: as §2

Compound | solubility at 24 h [1] | IC50 5637 | IC50 (RT-112) | IC50 (A-427) | IC50 [2] | IC50 (KYSE-510) | IC50 [3] | IC50 (YAPC) | IC50 (RT-4) | IC50 [4] | IC50 (MCF7) | IC50 (SISO) | IC50 (DAN-G) | MIC (Enterococcus hirae) | MIC (Staphylococcus aureus) | MIC [5]
N#C/C(=C\c1ccc([N+](=O)[O-])o1)c1nc2cccnc2[nH]1 | 1.4 µM (≈ 0.394 µg/mL) | 1.08 µM | 1.11 µM | 750 nM | 1.33 µM | 5.46 µM | 0.41 µM | 1.02 µM | 1.76 µM | 1.58 µM | 1.39 µM | 0.72 µM | 1.81 µM |  |  | 
Cc1cc2nc(/C(C#N)=C/c3ccc([N+](=O)[O-])s3)[nH]c2cc1C |  | 0.05 µM | 0.12 µM | 20 nM | 0.05 µM | 0.12 µM | 0.03 µM | 0.04 µM | 0.14 µM | 0.06 µM | 0.13 µM | 0.1 µM | 0.2 µM |  |  | 
N#C/C(=C\c1ccc([N+](=O)[O-])o1)c1nc2ccccc2o1 | < 0.1 µM | 1.65 µM | 1.41 µM | 1130 nM | 2.91 µM | 7 µM | 1.33 µM | 2.86 µM | 3.98 µM | 1.68 µM | 2.87 µM | 2.86 µM | 3 µM | > 222 µM | 111 µM (≈ 31.2 µg/mL) | 111 µM (≈ 31.2 µg/mL)
N#C/C(=C\c1ccccn1)c1nc2cccnc2[nH]1 | 28 µM (≈ 6.92 µg/mL) | 3.9 µM | 8.18 µM | 5150 nM | 8.14 µM | 13.9 µM | 7.37 µM | 8.89 µM | 10 µM | 7.98 µM | 8.28 µM | 5.53 µM | 7.97 µM |  |  | 
N#C/C(=C\c1ccc([N+](=O)[O-])s1)c1nc2ccccc2o1 | < 0.1 µM | 3.91 µM | 3.88 µM | 2330 nM | 5.3 µM | 22.6 µM | 12.1 µM | 1.7 µM | 6.57 µM | 2.76 µM | 5.69 µM | 14.1 µM | 12.6 µM | > 210 µM | 210 µM (≈ 62.4 µg/mL) | 210 µM (≈ 62.4 µg/mL)
N#C/C(=C\c1cccnc1)c1nc2ccccc2[nH]1 |  | 1.79 µM | 3.5 µM | 3290 nM | 4.25 µM | 3.92 µM | 1.97 µM | 4.92 µM | 3.47 µM | 5.13 µM | 3.15 µM | 3.02 µM | 3.27 µM |  |  | 
N[C@@H](Cc1ccc(N(CCCl)CCCl)cc1)C(=O)O [MELPHALAN] |  | 0.31 µM | 4.69 µM | 5130 nM | 16.2 µM | 8.18 µM | 4 µM | 5.95 µM | 14.2 µM | 10.5 µM | 3.71 µM | 1 µM | 2.65 µM |  |  | 
N#C/C(=C\c1ccccn1)c1nc2ccccc2s1 | 2 µM (≈ 0.527 µg/mL) | 6.65 µM | 8.19 µM | 6050 nM | 7.28 µM | 13 µM | 7.8 µM | 8.27 µM | 9.69 µM | 9.18 µM | 4.34 µM | 5.69 µM | 6.47 µM |  |  | 
O=C(Cn1cnc2ccccc21)NC(O)c1ccc([N+](=O)[O-])o1 (stereo unspecified) |  | 5.91 µM | 3.9 µM | 5900 nM | 5.57 µM | 9.49 µM | 1.78 µM | 5.66 µM | 31.2 µM | 5.14 µM | 5.37 µM | 3.22 µM | 4.18 µM |  |  | 
N#C/C(=C\c1ccc([N+](=O)[O-])cc1)n1cnc2ccccc21 |  | 2.2 µM | 2.2 µM | 1700 nM | 2.63 µM | 2.41 µM | 1.71 µM | 2.43 µM | 2.56 µM | 1.92 µM | 2.47 µM | 4.34 µM | 1.53 µM |  |  | 
N#C/C(=C\c1ccc([N+](=O)[O-])s1)c1nc2cccnc2[nH]1 | 0.5 µM (≈ 0.149 µg/mL) | 0.17 µM | 0.62 µM | 110 nM | 0.38 µM | 0.74 µM | 0.11 µM | 0.3 µM | 0.33 µM | 0.32 µM | 0.2 µM | 0.53 µM | 0.62 µM | 210 µM (≈ 62.4 µg/mL) | 6.4 µM (≈ 1.9 µg/mL) | 3.2 µM (≈ 0.951 µg/mL)
N#C/C(=C\c1ccsc1)c1nc2ccccc2[nH]1 |  | 14.1 µM | 13.3 µM | 6390 nM | 16 µM | 23 µM | 3.75 µM | 28.9 µM | 7.82 µM | 14.6 µM | 14.4 µM | 23.8 µM | 15.7 µM |  |  | 
COc1ccc(/C=C(\C#N)c2nc3ccccc3[nH]2)s1 |  | 31.9 µM | 14.7 µM | 7190 nM | 12.2 µM | 12 µM | 5.24 µM | > 40 µM | 21.2 µM | 20.5 µM | 13.2 µM | 36.8 µM | 13.8 µM |  |  | 
N#C/C(=C\c1ccc([N+](=O)[O-])o1)c1nc2ccccc2s1 | 0.7 µM (≈ 0.208 µg/mL) | 2.37 µM | 1.78 µM | 1210 nM | 2.38 µM | 5.44 µM | 1.47 µM | 2.25 µM | 4.3 µM | 2 µM | 3.33 µM | 2.5 µM | 3.84 µM | > 210 µM | > 210 µM | > 210 µM
N#C/C(=C\c1ccccn1)c1nc2ccccc2[nH]1 |  | 2.28 µM | 4.73 µM | 2840 nM | 6.82 µM | 3.67 µM | 7.42 µM | 6.58 µM | 2.68 µM | 10.5 µM | 8.14 µM | 1.91 µM | 3.67 µM | > 215 µM | > 215 µM | 215 µM (≈ 52.9 µg/mL)
N#C/C(=C\c1cccc([N+](=O)[O-])c1)n1cnc2ccccc21 |  | 4.01 µM | 4.16 µM | 2860 nM | 4.06 µM | 3.09 µM | 3.48 µM | 3.39 µM | 4.02 µM | 2.3 µM | 2.61 µM | 6.57 µM | 2.26 µM |  |  | 
S=P(N1CC1)(N1CC1)N1CC1 [THIOTEPA] |  | 2 µM | 3.4 µM | 1580 nM | 5.4 µM | 4.31 µM | 6.97 µM | 2.66 µM | 18.3 µM | 6.44 µM | 3.23 µM | 1.4 µM | 1.66 µM |  |  | 
N#C/C(=C\c1ccccn1)c1nc2ccccc2o1 | 23 µM (≈ 5.69 µg/mL) | > 20 µM |  |  |  |  | > 20 µM |  | > 20 µM |  |  |  |  |  |  | 
N#C/C(=C\c1ccncc1)c1nc2ccccc2[nH]1 |  | 31.2 µM | 30.7 µM | 26200 nM | 37.1 µM | > 40 µM | 19.7 µM | > 40 µM | 40.1 µM | > 40 µM | > 40 µM | > 40 µM | > 40 µM |  |  | 
N#C/C(=C\c1ccc([N+](=O)[O-])s1)c1nc2ccccc2s1 | < 0.1 µM | 0.62 µM | 0.75 µM | 380 nM | 0.51 µM | 0.93 µM | 0.88 µM | 0.42 µM | 0.92 µM | 0.46 µM | 0.83 µM | 0.64 µM | 0.72 µM | > 200 µM | 12 µM (≈ 3.76 µg/mL) | 12 µM (≈ 3.76 µg/mL)
O=C1CN(/N=C/c2ccc([N+](=O)[O-])o2)C(=O)N1 [NITROFURANTOIN] |  | 21.3 µM |  | 1860 nM | 22.8 µM | 29 µM | 2.34 µM |  | 7 µM |  | 4.44 µM | 7.27 µM | 6.74 µM |  |  | 
N#C/C(=C\c1csc(Br)c1)c1nc2ccccc2[nH]1 |  | > 40 µM | > 40 µM | > 40000 nM | > 40 µM | > 40 µM | 22.8 µM | > 40 µM | > 40 µM | > 40 µM | > 40 µM | > 40 µM | > 40 µM |  |  | 
O=C(Cn1cnc2ccccc21)NC(O)c1ccc([N+](=O)[O-])s1 (stereo unspecified) |  | 33.7 µM | 13.7 µM | 228000 nM | 57.4 µM | 140 µM | 7.46 µM | 22.4 µM | 2.96 µM | 24.2 µM | 13.1 µM | 11.7 µM | 9.6 µM |  |  | 
